Results as given in ChEMBL document CHEMBL1123998, “Radioiodinated benzodiazepines: agents for mapping glial tumors” (J Med Chem, 1988).

Columns and labels:
[1] = biological target: GABA-A receptor; anion channel; assay: Binding affinity for GABA-A benzodiazepine receptor of rat brain
Summary of the method: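 Frozen rat brain (central receptor) and kidney (peripheral site) sections, 20 μm, were prewashed 3 × 5 min in 50 mM Tris pH 7.4 at 0 °C. They were incubated 90 min with 5 nM [³H]flunitrazepam plus graded competitor, with 1 μM PK 11195 defining nonspecific binding. Film autoradiography (10 days, ¹⁴C standards) was read by densitometry. Ki = IC50/(1+[L]/Kd), Kd 40 nM; N = 3.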

Rattus norvegicus [2] = species: Rattus norvegicus; assay: Radioligand binding in adrenal tissue after 6 hr; assay type: functional
Summary of the method: (§1)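 Male Sprague-Dawley rats (160–265 g) under light ether received 16–19 μCi ¹²⁵I-ligand in 0.20–0.25 mL 15:85 EtOH/PBS pH 6.0 via the femoral vein. They were decapitated at 5 min, 30 min, 2, 6 or 24 h, and tissues were weighed and gamma-counted. Results are % injected dose/g wet tissue, normalized to a 200-g rat; N = 5 per time point.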

Rattus norvegicus [3] = species: Rattus norvegicus; assay: Radioligand binding in thyroid tissue after 2 hr; assay type: functional, Thyroid gland; summary of the method: as §1
Rattus norvegicus [4] = species: Rattus norvegicus; assay: Radioligand binding in thyroid tissue after 24 hr r; assay type: functional, Thyroid gland; summary of the method: as §1
Rattus norvegicus [5] = species: Rattus norvegicus; assay: Radioligand binding in adrenal gland after 5 min; assay type: functional; summary of the method: as §1
Rattus norvegicus [6] = species: Rattus norvegicus; assay: Radioligand binding in brain tissue after 5 min; assay type: functional; summary of the method: as §1
Rattus norvegicus [7] = species: Rattus norvegicus; assay: Radioligand binding in thyroid tissue after 30 min; assay type: functional, Thyroid gland; summary of the method: as §1
Translocator protein = Translocator protein (Rattus norvegicus, UniProt P16257); assay: Binding affinity for peripheral benzodiazepine receptor of rat kidney
Translocator protein, sequence (P16257 whole entry, looked up): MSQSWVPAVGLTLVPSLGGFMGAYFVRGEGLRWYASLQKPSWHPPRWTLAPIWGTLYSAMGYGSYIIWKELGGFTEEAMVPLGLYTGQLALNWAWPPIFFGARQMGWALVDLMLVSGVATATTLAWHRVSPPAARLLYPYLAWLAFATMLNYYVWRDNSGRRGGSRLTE

Rattus norvegicus [8] = species: Rattus norvegicus; assay: Radioligand binding in heart tissue after 2 hr; assay type: functional; summary of the method: as §1
Rattus norvegicus [9] = species: Rattus norvegicus; assay: Radioligand binding in blood after 6 hr; assay type: functional; summary of the method: as §1
Rattus norvegicus [10] = species: Rattus norvegicus; assay: Radioligand binding in brain tissue after 30 min; assay type: functional; summary of the method: as §1
Rattus norvegicus [11] = species: Rattus norvegicus; assay: Radioligand binding in kidney tissue after 30 min; assay type: functional; summary of the method: as §1
Rattus norvegicus [12] = species: Rattus norvegicus; assay: Radioligand binding in brain tissue after 2 hr; assay type: functional; summary of the method: as §1
Rattus norvegicus [13] = species: Rattus norvegicus; assay: Radioligand binding in heart tissue after 30 min; assay type: functional; summary of the method: as §1
Rattus norvegicus [14] = species: Rattus norvegicus; assay: Radioligand binding in thyroid tissue after 6 hr; assay type: functional, Thyroid gland; summary of the method: as §1
Rattus norvegicus [15] = species: Rattus norvegicus; assay: Radioligand binding in heart tissue after 24 hr r; assay type: functional; summary of the method: as §1
Rattus norvegicus [16] = species: Rattus norvegicus; assay: Radioligand binding in blood after 5 min; assay type: functional; summary of the method: as §1
Rattus norvegicus [17] = species: Rattus norvegicus; assay: Radioligand binding in blood after 30 min; assay type: functional; summary of the method: as §1
Rattus norvegicus [18] = species: Rattus norvegicus; assay: Radioligand binding in kidney tissue after 2 hr; assay type: functional; summary of the method: as §1
Rattus norvegicus [19] = species: Rattus norvegicus; assay: Radioligand binding in blood after 2 hr; assay type: functional; summary of the method: as §1
Rattus norvegicus [20] = species: Rattus norvegicus; assay: Radioligand binding in adrenal tissue after 2 hr; assay type: functional; summary of the method: as §1
Rattus norvegicus [21] = species: Rattus norvegicus; assay: Radioligand binding in kidney tissue after 6 hr; assay type: functional; summary of the method: as §1
Rattus norvegicus [22] = species: Rattus norvegicus; assay: Radioligand binding in thyroid tissue after 5 min; assay type: functional, Thyroid gland; summary of the method: as §1
Rattus norvegicus [23] = species: Rattus norvegicus; assay: Radioligand binding in kidney tissue after 24 hr r; assay type: functional; summary of the method: as §1
Rattus norvegicus [24] = species: Rattus norvegicus; assay: Radioligand binding in heart tissue after 6 hr; assay type: functional; summary of the method: as §1
Rattus norvegicus [25] = species: Rattus norvegicus; assay: Radioligand binding in adrenal tissue after 24 hr r; assay type: functional; summary of the method: as §1
Rattus norvegicus [26] = species: Rattus norvegicus; assay: (§2) Radioligand binding in brain tissue after 24 hr r; assay type: functional; summary of the method: as §1
Rattus norvegicus [27] = species: Rattus norvegicus; assay: Radioligand binding in blood after 24 hr r; assay type: functional; summary of the method: as §1
Rattus norvegicus [28] = species: Rattus norvegicus; assay: Radioligand binding in adrenal gland after 30 min; assay type: functional; summary of the method: as §1
Rattus norvegicus [29] = species: Rattus norvegicus; assay: as §2; assay type: functional; summary of the method: as §1; remark: listed apart in the source
Rattus norvegicus [30] = species: Rattus norvegicus; assay: Radioligand binding in kidney tissue after 5 min; assay type: functional; summary of the method: as §1
Rattus norvegicus [31] = species: Rattus norvegicus; assay: Radioligand binding in heart tissue after 5 min; assay type: functional; summary of the method: as §1
[32] = biological target: Translocator protein (Rattus norvegicus) (UniProt P16257); assay: Reduced radioligand binding following 30 min intravenous 10 mg/kg PK11195 in submaxillary gland; assay type: functional, organism-based; set-up: dose 10 mg/kg
Translocator protein (Rattus norvegicus), sequence (P16257 whole entry, looked up): as above

[33] = biological target: Translocator protein (Rattus norvegicus) (UniProt P16257); assay: Reduced radioligand binding following 30 min intravenous 10 mg/kg PK11195 in blood; assay type: functional, organism-based; set-up: dose 10 mg/kg
[34] = biological target: Translocator protein (Rattus norvegicus) (UniProt P16257); assay: Reduced radioligand binding following 30 min intravenous 10 mg/kg PK11195 in lung tissue; assay type: functional, organism-based; set-up: dose 10 mg/kg
[35] = biological target: Translocator protein (Rattus norvegicus) (UniProt P16257); assay: Reduced radioligand binding following 30 min intravenous 10 mg/kg PK11195 in adrenal gland; assay type: functional, organism-based; set-up: dose 10 mg/kg
[36] = biological target: Translocator protein (Rattus norvegicus) (UniProt P16257); assay: Reduced radioligand binding following 30 min intravenous 10 mg/kg PK11195 in brain tissue; assay type: functional, organism-based; set-up: dose 10 mg/kg
[37] = biological target: Translocator protein (Rattus norvegicus) (UniProt P16257); assay: Reduced radioligand binding following 30 min intravenous 10 mg/kg PK11195 in adrenal tissue; assay type: functional, organism-based; set-up: dose 10 mg/kg; settings: at 10 mg/kg
Rattus norvegicus [38] = species: Rattus norvegicus; assay: Radioligand binding in thyroid tissue after 2 hr in rats given oral KI solution; assay type: functional, Thyroid gland
[39] = biological target: Translocator protein (Rattus norvegicus) (UniProt P16257); assay: Reduced radioligand binding following 30 min intravenous 10 mg/kg PK11195 in heart tissue; assay type: functional, organism-based; set-up: dose 10 mg/kg
[40] = biological target: Translocator protein (Rattus norvegicus) (UniProt P16257); assay: Reduced radioligand binding following 30 min intravenous 10 mg/kg PK11195 in kidney tissue; assay type: functional, organism-based; set-up: dose 10 mg/kg

CN1C(=O)CN=C(c2ccc(Cl)cc2)c2cc(Cl)ccc21 [RO-54864]
Ki [1]: > 1000 nM

CN1C(=O)CN=C(c2ccc(Cl)cc2)c2cc(I)ccc21
Activity (Rattus norvegicus [2]): 1.3 | Activity (Rattus norvegicus [3]): 5.57 | Activity (Rattus norvegicus [4]): 17.2 | Activity (Rattus norvegicus [5]): 4.85 | Activity (Rattus norvegicus [6]): 0.75 | Activity (Rattus norvegicus [7]): 4.42 | Ki (Translocator protein): 13.3 nM | Activity (Rattus norvegicus [8]): 0.63 | Activity (Rattus norvegicus [9]): 0.12 | Ki [1]: > 1000 nM | Activity (Rattus norvegicus [10]): 0.46 | Activity (Rattus norvegicus [11]): 0.74 | Activity (Rattus norvegicus [12]): 0.41 | Activity (Rattus norvegicus [13]): 0.77 | Activity (Rattus norvegicus [14]): 17.28 | Activity (Rattus norvegicus [15]): 0.25 | Activity (Rattus norvegicus [16]): 0.2 | Activity (Rattus norvegicus [17]): 0.15 | Activity (Rattus norvegicus [18]): 0.58 | Activity (Rattus norvegicus [19]): 0.12 | Activity (Rattus norvegicus [20]): 1.84 | Activity (Rattus norvegicus [21]): 0.59 | Activity (Rattus norvegicus [22]): 1.5 | Activity (Rattus norvegicus [23]): 0.25 | Activity (Rattus norvegicus [24]): 0.57 | Activity (Rattus norvegicus [25]): 0.42 | Activity (Rattus norvegicus [26]): 0.21 | Activity (Rattus norvegicus [27]): 0.05 | Activity (Rattus norvegicus [28]): 3.63 | Activity (Rattus norvegicus [29]): 0.46 | Activity (Rattus norvegicus [30]): 1.1 | Activity (Rattus norvegicus [31]): 1.15

CN1C(=O)CN=C(c2ccc(I)cc2)c2cc(Cl)ccc21
Activity (Rattus norvegicus [2]): 0.6 | Activity (Rattus norvegicus [3]): 4.26 | Activity (Rattus norvegicus [4]): 10.85 | Distribution [32]: 0.74 | Change ([32]; at 10 mg/kg): -49% | Activity (Rattus norvegicus [5]): 7.1 | Activity (Rattus norvegicus [6]): 1 | Activity (Rattus norvegicus [7]): 2.25 | Distribution [33]: 0.16 | Ki (Translocator protein): 13.6 nM | Activity (Rattus norvegicus [8]): 0.5 | Activity (Rattus norvegicus [9]): 0.05 | Distribution [34]: 0.58 | Change ([34]; at 10 mg/kg): -46% | Distribution [35]: 1.74 | Ki [1]: > 1000 nM | Activity (Rattus norvegicus [10]): 0.6 | Activity (Rattus norvegicus [11]): 1.05 | Activity (Rattus norvegicus [12]): 0.35 | Activity (Rattus norvegicus [13]): 1.13 | Activity (Rattus norvegicus [14]): 11.85 | Activity (Rattus norvegicus [15]): 0.02 | Activity (Rattus norvegicus [16]): 0.22 | Activity (Rattus norvegicus [17]): 0.11 | Activity (Rattus norvegicus [18]): 0.51 | Activity (Rattus norvegicus [19]): 0.1 | Activity (Rattus norvegicus [20]): 2.38 | Activity (Rattus norvegicus [21]): 0.21 | Activity (Rattus norvegicus [22]): 3.27 | Activity (Rattus norvegicus [23]): 0.03 | Distribution [36]: 0.69 | Change [37]: -75% | Activity (Rattus norvegicus [24]): 0.19 | Activity (Rattus norvegicus [38]): 0.49 | Activity (Rattus norvegicus [25]): 0.05 | Activity (Rattus norvegicus [26]): 0.01 | Distribution [39]: 0.76 | Change ([39]; at 10 mg/kg): -34% | Activity (Rattus norvegicus [27]): 0.01 | Activity (Rattus norvegicus [28]): 7.85 | Distribution [40]: 0.74 | Change ([40]; at 10 mg/kg): -35% | Activity (Rattus norvegicus [29]): 0.14 | Activity (Rattus norvegicus [30]): 1.78 | Activity (Rattus norvegicus [31]): 2.18
